Sampled rows, rich in hits. Any-hit rate of the full collection: about 2.2%.
COUP-TFII inh – NR2F2 transcriptional activity inhibitors, primary screen, cell-based, luciferase reporter, HEK293T, luminescence; COUP transcription factor 2 (Homo sapiens), P24468; HEK293T NGFI-A luciferase reporter; inhibition, % at 8.6 µM; 0.7% of 370,000 active;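 active = inhibition above a per-plate cutoff, mean inhibition of test wells between control levels plus 3 SD, cut at about 38% in these data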;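 also: cells cotransfected with COUP-TFII expression vector driving the NGFI-A reporter; 0% = median of COUP-TF2 test wells and 100% = reporter-only cells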
Target sequence (P24468 whole entry, looked up): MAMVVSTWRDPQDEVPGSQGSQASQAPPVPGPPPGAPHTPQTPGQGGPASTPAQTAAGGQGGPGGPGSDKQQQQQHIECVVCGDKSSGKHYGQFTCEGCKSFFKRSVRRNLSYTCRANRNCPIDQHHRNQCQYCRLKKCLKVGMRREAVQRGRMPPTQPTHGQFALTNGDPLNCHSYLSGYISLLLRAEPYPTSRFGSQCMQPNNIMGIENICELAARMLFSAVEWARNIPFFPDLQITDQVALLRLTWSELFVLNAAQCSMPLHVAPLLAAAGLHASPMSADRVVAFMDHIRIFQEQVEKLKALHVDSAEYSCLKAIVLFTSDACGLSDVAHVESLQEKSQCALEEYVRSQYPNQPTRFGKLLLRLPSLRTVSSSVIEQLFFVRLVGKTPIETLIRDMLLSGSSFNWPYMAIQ
NR2E3 ag-1 – inhibitors of NR2E3-RetCOR corepressor binding, primary screen, NR2E3 agonist project, biochemical, TR-FRET, GST-NR2E3, biotin-RetCOR; Photoreceptor-specific nuclear receptor (Homo sapiens), Q9Y5X4; 1536-well; inhibition of corepressor binding, % at 4.78 µM; 0.12% of 320,000 active; AID 2300, 2010;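 active = percent inhibition above the cutoff of mean plus 3 SD of all tested compounds, set per screening campaign, cut at about 20% in these data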;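 also: 0% = DMSO wells and 100% = biotin wells as full block of FRET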
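Test system: GST-NR2E3 and biotin-RetCOR proteins | Quantity: 1.35 nM GST-tagged NR2E3 final | Medium: Tris pH 7.5 | Also added: 7 nM biotin-RetCOR | Dosing: Compound at 4.8 µM, single dose | Timing: 5 h at 4 °C | Detection: Time-resolved FRET | Read-out basis: Percent inhibition | Benchmarks: Biotin wells as high control, 0.6% DMSO wells as low control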
GalR3 antagonist – GalR3 antagonists in HEK293 cells, primary screen, cell-based, fluorescence readout | HEK293 GalR3-CNG cAMP membrane potential fluorescence; galR3 body fused to GalR1 C-terminus | inhibition, % at 3 µM | 0.44% of 360,000 active;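 active = inhibition above the screen-wide average plus 3 SD, cut at about 13% in these data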;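 also: forskolin and galanin both at EC90 stimulate the cells; cAMP rise reported by CNG channel membrane potential dye signal; 0% = forskolin plus galanin with DMSO and 100% = forskolin alone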
Target sequence (O60755 1-299 limits assumed): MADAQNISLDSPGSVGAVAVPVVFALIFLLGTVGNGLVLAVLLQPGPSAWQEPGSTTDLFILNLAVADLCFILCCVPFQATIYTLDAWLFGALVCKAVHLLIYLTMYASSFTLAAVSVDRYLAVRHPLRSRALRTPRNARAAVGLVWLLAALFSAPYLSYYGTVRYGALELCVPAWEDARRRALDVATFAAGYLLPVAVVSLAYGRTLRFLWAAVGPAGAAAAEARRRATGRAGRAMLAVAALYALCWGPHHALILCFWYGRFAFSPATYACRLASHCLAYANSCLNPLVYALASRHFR
SMARCA2 activ – SMARCA2 (BRM) function activators, primary screen, cell-based, luminescence, high throughput | 1% of 370,000 active | MG213 cells, MMTV-luciferase reporter, dexamethasone, overnight | activation, % at 9.1 µM; in the data active = activation above about 7.8%;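 also: 0% = vehicle wells and 100% = reference activator wells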
NR2E3 ag-2 – NR2E3 agonists in two-hybrid cells, primary screen, cell-based, luminescence, CHO-S, Gal4-NCOR/VP16-NR2E3. Photoreceptor-specific nuclear receptor (Homo sapiens), Q9Y5X4. luciferase. inhibition of corepressor binding, % at 3.98 µM. 0.35% of 360,000 active. AID 602229, 2012;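 active = inhibition above the mean of all tested compounds plus 3 SD, cut at about 70% in these data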;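 also: 0% = DMSO with NR2E3 transfected cells and 100% = cells lacking NR2E3 construct; higher means lower luciferase signal from less NR2E3 corepressor binding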
VP16 Luc counter – Gal4-VP16 luciferase reporter inhibitors, counter-screen for COUP-TFII antagonist project, cell-based, luminescence, HEK293; shares compounds with COUP-TFII inh; inhibition, % at 8.5 µM; 25% of 2,500 active; in the data active = inhibition above about 13%
COUP-TFII conf – NR2F2 transcriptional activity inhibitors, confirmation, cell-based, luciferase reporter, HEK293, triplicate. HEK293 NGFI-A luciferase reporter, luminescence. 45% of 2,500 active. AID 687008, 2013. inhibition, % at 8.5 µM. shares compounds with COUP-TFII inh;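 active = mean inhibition over three repeats above a set limit taken from the earlier primary screen, cut at about 38% in these data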;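 also: 100% = cells given the luciferase reporter alone without the COUP-TF2 vector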
* hit, by the source's call; nt = no result shown.

SMILES | COUP-TFII inh | NR2E3 ag-1 | GalR3 antagonist | SMARCA2 activ | NR2E3 ag-2 | VP16 Luc counter | COUP-TFII conf
CCOC(=O)c1c(-c2ccccc2)oc2ccc(O)c(CN3CCN(C)CC3)c12 | 38* | -6 | -7 | -3 | -12 | -8 | 19
COC(=O)[C@]12C[C@H](CC(=O)N3CCN(C(=O)C4CC4)CC3)C(=O)N(CCc3ccc(OC)c(OC)c3)C1=C[C@H](COCc1ccccc1)O[C@@H]2C | -13 | nt | nt | -2 | nt | nt | nt
CCOC(=O)[C@]12CCCCC/C=C\1N(Cc1ccc(OC)cc1)C(=O)[C@H]2CC(=O)N1CCSCC1 | 7 | nt | nt | -3 | nt | nt | nt
Cc1nc(N2CCN(c3ccccn3)CC2)c2c(C)c(C(=O)Nc3c(F)cc(F)cc3Br)sc2n1 | 42* | -2 | -7 | 2 | -23 | 0 | 25
CCCCCSc1nncc(=O)[nH]1 | -2 | 1 | -4 | -5 | -17 | nt | nt
CCOc1ccc(-n2c(SCC(=O)Nc3ccccc3-c3ccccc3)nnc2-c2cccs2)cc1 | -18 | nt | nt | 3 | nt | nt | nt
Cc1ccc2oc(-c3cccc(NC(=S)NC(=O)/C=C/c4ccco4)c3)nc2c1 | 47* | 1 | 3 | -2 | -58 | -31 | -13
COc1cccc(NC(=S)NC(=O)/C=C/c2ccco2)c1 | -14 | 2 | -4 | 2 | 2 | nt | nt
Cn1nc(C(C)(C)C)cc1C(=O)NCC1CCN(C(=O)C(=O)c2cc3ccccc3o2)CC1 | 41* | nt | -8 | -7 | nt | -3 | 11
O=C(NCc1ccccc1)OCCCN1C(=O)CCC12CCCCC2 | 1 | nt | nt | 0 | nt | nt | nt
NNC(=O)c1ccc(CSc2cccc3cccnc23)cc1 | 4 | -3 | -5 | -3 | 2 | nt | nt
CC1(C(=O)NCc2cccnc2)Cc2c(-c3cccc(C(F)(F)F)c3)ccnc2O1 (stereo not drawn) | 39* | nt | -3 | -5 | -14 | -8 | 7
COc1ccc(C(=O)NCc2cccc(Cl)c2)cc1S(=O)(=O)N1CCOCC1 | -13 | 2 | -5 | -2 | 0 | nt | nt
COC(=O)c1ccccc1NC(=O)CSc1nc(C)cc(C)n1 | -4 | 4 | -3 | -3 | 16 | nt | nt
C=CCNC(=O)CN(C(=O)c1csc2ccc(Cl)cc12)c1cccc(Br)c1 | 30 | nt | nt | -5 | nt | nt | nt
Cc1ccccc1C(=O)N1CCC(C(=O)Nc2ccc(C)c(S(=O)(=O)N3CCCCC3)c2)CC1 | 42* | 4 | -7 | -5 | -6 | -6 | 13
O=C(Nc1nccs1)C1CCN(S(=O)(=O)c2cccs2)CC1 | 11 | 5 | -3 | 4 | 6 | nt | nt
COC(=O)CCn1nnc(-c2ccc(C(C)C)cc2)n1 | 86* | 1 | 1 | -10 | 33 | 83* | 87*
CCCCCCCCN1C(=O)[C@@H](CC(=O)N2CCN(C(=O)OCC)CC2)C[C@@]2(C(=O)OC)C1=C[C@H](C(C)(C)C)O[C@@H]2C | -12 | nt | -5 | -7 | nt | nt | nt
Cc1ccc(-c2c[n+](Cc3cccc(Cl)c3)c3n2CCC3)cc1 | 38* | 4 | -3 | -9 | -22 | 4 | 8
CCCc1ccc(C(=O)O/N=C(\N)c2ccccn2)cc1 | 68* | -3 | -11 | -6 | 34 | -31 | 53*
COCC1CCN(C(=O)c2cc(COc3ccc4c(c3)CCCC4)on2)C1 (stereo not drawn) | -8 | -1 | -6 | -1 | 6 | nt | nt
CCCCn1c(CN(C)Cc2ccccc2)nc2c1c(=O)n(C)c(=O)n2C | 40* | -1 | -5 | -3 | 18 | -2 | 23
C=CCN1[C@H](C)COc2cccc(F)c2S1(=O)=O | -10 | nt | nt | -2 | nt | nt | nt
CCN(CC)S(=O)(=O)c1ccc(N2CCOCC2)c(NC(=O)CCOc2ccccc2)c1 | 13 | 2 | -1 | -2 | -1 | nt | nt
SMILES | COUP-TFII inh | NR2E3 ag-1 | GalR3 antagonist | SMARCA2 activ | NR2E3 ag-2 | VP16 Luc counter | COUP-TFII conf
C[C@H]1[C@@H](OC(=O)Nc2cc(Cl)ccc2Cl)CC[C@@]23CCCN2C(=O)CCC[C@@H]13 | 0 | nt | nt | nt | nt | nt | nt
Cc1ccc2nc(-c3ccc(NC(=O)CSc4nnc(-c5cccc(Cl)c5)n4Cc4ccco4)cc3)sc2c1 | -24 | nt | nt | -4 | nt | nt | nt
CCOC(=O)[C@]12CCCC=C1N(CCCOC)C(=O)[C@@H]2CC(=O)NCC12CC3CC(CC(C3)C1)C2 | -5 | nt | nt | -1 | nt | nt | nt
COc1ccc(Nc2ccnc3ccccc23)cc1 | 40* | -1 | 2 | -1 | -42 | -10 | 13
Cn1c(Cc2cccs2)nnc1SCC(=O)Nc1ccc2cn[nH]c2c1 | 42* | nt | nt | -6 | nt | -13 | 5
CN(C)c1ccc(C=c2c3cc([N+](=O)[O-])ccc3n3c2cc(-c2ccccc2)[n+]3C)cc1 | 68* | nt | -2 | -9 | -11 | 53* | 59*
CCN(CC)C(=O)CC[C@H]1CC[C@]2(CCCN(C(=O)c3ccno3)C2)O1 | -9 | nt | nt | 1 | nt | nt | nt
CCNS(=O)(=O)c1ccc(CCC(=O)N2CCN(c3ccccc3)CC2)cc1 | 43* | -5 | -6 | -4 | -13 | 9 | 4
c1ccc(CN2CCN(c3ncnc4sccc34)CC2)cc1 | 71* | nt | nt | nt | nt | 0 | 50*
CN(C)S(=O)(=O)c1ccc(C(=O)NC2CCCc3ccccc32)cc1 (stereo not drawn) | 63* | 0 | 1 | 0 | 1 | -3 | -2
CC(C)N1CCc2c(sc(NC(=O)c3nc4ccccc4s3)c2C(N)=O)C1 | 38* | 2 | -5 | -3 | -13 | -9 | 6
O=C(Nc1cccnc1)c1ccc(CN2CCc3ccccc3C2)cc1 | 42* | 5 | 0 | -6 | -2 | -14 | 10
CC(=O)Nc1sc2c(c1-c1nc3ccccc3s1)CCCN(C(C)C)C2 | 45* | nt | nt | nt | nt | -9 | -70
CCCCC[C@H](O)/C=C/[C@@H]1[C@@H](C/C=C\CCCC(=O)OC)[C@@H](O)C[C@H]1O | nt | -1 | nt | nt | 1 | nt | nt
c1ccc(CN2CCC(Nc3ncnc4sccc34)CC2)cc1 | 1 | 3 | 3 | 2 | -7 | nt | nt
COc1ccc(Cn2c(NC(=O)c3ccccc3)nc(Cc3ccccc3)c2-c2ccccc2)cc1 | -18 | nt | nt | -4 | nt | nt | nt
O=C(CN1C(=O)NC2(CCCCCC2)C1=O)c1ccc(F)cc1 | -17 | 2 | 2 | 0 | -47 | nt | nt
Cc1ccc(/C=C/c2ccc(N(C)C)cc2)[n+](C)c1 | 65* | -11 | -8 | -5 | -14 | -6 | 55*
COc1cccc(C(C)(O)c2nc(-c3ccc(S(C)(=O)=O)cc3)cs2)c1 (stereo not drawn) | 40* | nt | -6 | -4 | 20 | 3 | 5
CC(C)(C)NC(=O)COc1ccc(CNc2ncn[nH]2)cc1 | 2 | -2 | 1 | -5 | -5 | nt | nt
